# NCF1 inh: p47phox (human) inhibition. P14598. p47phox/p22phox peptide binding, fluorescence polarization, 2 h. inhibition, % at 24.7 µM. hit rate 0.53% among 220,000. AID 1274;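 further: 0% = p47phox with labelled peptide and 100% = labelled peptide alone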
# EBV gp42 block: EBV gp42 inhibition; inhibition, % (tested at 21.74 µM); Fluorescence polarization binding assay, mP read-out; Q1HVG2; hit rate 0.42% among 220,000; AID 1085; in the data active means inhibition above about 50%
# WT yeast gro inh: growth inhibition of WT yeast, mitochondrial fusion screen. mitochondrial fusion phenotypic screen, WT strain. inhibition, % at 10 µM. hit rate 2.1% among 190,000; in the data active means inhibition above about 58%; tested in S. cerevisiae
# eIF4E-4G inh: eIF4E/eIF4G interaction inhibition in translation initiation | TR-FRET eIF4E-eIF4GI(517-606) binding, 2 h | inhibition, % at 21.7 µM | hit rate 0.37% among 220,000;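 further: 0% = full FRET control wells and 100% = background wells lacking eIF4GI fragment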
# 14-3-3 Bad inh: disrupts binding of bovine 14-3-3 zeta to phospho-Bad peptide; P63103; TR-FRET 14-3-3zeta/Dy647-pBad peptide displacement, 1 h; inhibition, % at 21.7 µM; hit rate 0.71% among 220,000; AID 781;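 active means inhibition above about 70%, limit read from the data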;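 further: 0% = full 14-3-3 plus peptide FRET controls and 100% = background without 14-3-3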
# Target sequence (P63103 whole entry, looked up): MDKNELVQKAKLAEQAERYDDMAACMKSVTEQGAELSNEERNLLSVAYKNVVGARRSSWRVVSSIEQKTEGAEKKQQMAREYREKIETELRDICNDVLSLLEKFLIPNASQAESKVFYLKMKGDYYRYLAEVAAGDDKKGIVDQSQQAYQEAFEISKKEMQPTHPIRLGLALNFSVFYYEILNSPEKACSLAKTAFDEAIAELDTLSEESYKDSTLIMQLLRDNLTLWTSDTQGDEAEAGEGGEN
# RBBP9 inh: human RBBP9 hydrolase inhibition; recombinant RBBP9, FP-Rh probe fluorescence polarization; inhibition, % at 7.94 µM; hit rate 0.2% among 220,000; O75884;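 active means inhibition above the campaign mean of all tested compounds plus 3 SD, cut at about 14% in these data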;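 further: plate controls were DMSO wells with RBBP9 for no effect and wells lacking RBBP9 protein for full effect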
# Target sequence (O75884 whole entry, looked up): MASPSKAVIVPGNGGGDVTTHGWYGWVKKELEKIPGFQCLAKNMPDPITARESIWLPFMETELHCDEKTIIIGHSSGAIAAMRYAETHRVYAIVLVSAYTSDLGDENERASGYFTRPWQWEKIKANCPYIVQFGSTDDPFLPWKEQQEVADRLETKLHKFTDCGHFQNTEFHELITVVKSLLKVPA
#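 System: RBBP9 protein / Buffer or medium: Tris/NaCl buffer pH 8.0 with 0.1% Pluronic / Probe or stimulus: Serine-hydrolase probe FP-Rh, 375 nM pre-mixing / Dosing: 7.94 µM single dose, 0.794% DMSO / Times: enzyme-compound preincubation 30 min, then probe labeling 45 min, 25 °C / Technique: fluorescence polarization (mP), excitation 525 nm, emission 598 nm / Replication: singlicate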
# * = called active by the depositor; nt = no result shown; [ ] = dose if it differs, or a comment. Only some compounds are listed: those with a hit (about 3.7% of all), similar ones and a draw of the others.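 How the source made its calls, unless noted: active means inhibition above about 30% (limit read from the data); inactive means the rest.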
SMILES,NCF1 inh,EBV gp42 block,WT yeast gro inh,eIF4E-4G inh,14-3-3 Bad inh,RBBP9 inh
Cc1nn(-c2ccccc2)c2c1C(c1ccc(O)c(O)c1)N1C(=N2)C(Nc2ccccc2)=Nc2ccccc21 (configuration not stated),-12,85*,2,1,-11,-40
C=CCc1c(C)c(C#N)c2nc3ccccc3n2c1NCCN(C)C,-12,-5,70*,4,5,-9
COc1cc(OC)c(N(C)S(=O)(=O)c2cccc(C(=O)NC3=NCCS3)c2)cc1Cl,-39,-7,nt,-7,-8,-5
COC(=O)c1cc(NC(=O)c2cccc(Cl)c2)c(=O)oc1/C=C/Nc1cc(C)cc(C)c1,-236,156*,0,1,-18,-5
COC(=O)c1ccccc1NC(=O)/C=C/c1ccco1,-16,-19,8,1,-7,-1
CC1=CC(C)(C)N(C(=O)c2ccc(F)cc2)c2cc3c(cc21)OCO3,1,6,71*,5,-2,-7
Cc1nc(-n2ncc(C#N)c2N)c2c3c(sc2n1)CCC3,-2,18,-4,4,42,-3
COc1cc(/C=N/Nc2nc(-c3ccc(S(=O)(=O)N(C)C)cc3)cs2)ccc1O,-13,-11,nt,44*,5,5
CN(C(=S)NC(=O)Cc1ccccc1)c1ccccc1,-3,-18,-14,-1,-8,0
COc1ccc(N2C(=O)CCC(C(=O)NCc3cccnc3)C2c2ccc(OC)c(OC)c2)cc1 (configuration not stated),200*,-10,-1,3,16,0
COc1cccc(OC)c1OCCCCN1CCCC1,0,24,66*,-4,74*,-5
COC(=O)CC1C(=O)NCCN1C(=O)Nc1ccc(Cl)cc1 (configuration not stated),-9,-10,10,0,-16,2
COc1ccc(C2=NOC(C(=O)Nc3cccnc3)C2)cc1OC (configuration not stated),-11,15,nt,0,3,0
C/C(CCN1CCCCc2nc(C)c(C)cc21)=N\O[C@@H](C)CN1CCCCc2nc(C)c(C)cc21,-10,0,20,0,1,-14
CC(=O)Nc1nc(CCN2C(=O)c3ccccc3C2=O)cs1,45*,-7,-4,0,7,-13
COc1ccc(C2=NN(C(=O)c3cccs3)C(c3ccccc3OC)C2)cc1OC (configuration not stated),-37,-8,67*,3,-5,-7
C=CCn1ccc(=NC=C(C#N)C#N)c2ccccc21,-1,-36,nt,2,0,-6
COc1cc(OC)c(NC(C)C(=O)N2CCCC2)cc1Cl (configuration not stated),-12,-8,-5,6,-7,-6
COc1ccc(OC)c(NC(=O)COC(=O)Cc2ccc(-c3ccccc3)cc2)c1,-25,-9,34,3,11,-4
CC(C)c1ccccc1NC(=O)CC1(CC(=O)O)CCCC1,-1,-12,nt,4,1,-5
O=c1nc2c(O)cccn2c2c1c(=O)[nH]c1ccccc12,-7,104*,4,9,2,-5
COc1cc(C2CC(C(F)(F)F)n3ncc(C(=O)O)c3N2)cc(OC)c1OC (configuration not stated),-12,173*,-10,-1,3,-8
CCCCn1c(-c2csc(CCC)c2)n[nH]c1=S,-6,0,73*,0,-9,-1
Cc1ccccc1NC1=C(Cl)C(=O)N(C2CCCCC2)C1=O,-16,4,69*,1,-5,-8
Cc1nc(C(=O)N2CCc3c([nH]c4ccccc34)C2c2cc(F)ccc2F)cs1 (configuration not stated),-6,-4,75*,5,-1,1
SMILES,NCF1 inh,EBV gp42 block,WT yeast gro inh,eIF4E-4G inh,14-3-3 Bad inh,RBBP9 inh
Nc1ccc(N)c(C(=O)O)c1,41*,108*,nt,94*,96*,nt
Cn1c(=O)c2c(ncn2Cc2nnc(N)s2)n(C)c1=O,1,-5,-7,0,-14,-4
COC(=O)c1cc2ccccn2c2c(C(=O)OC)c(C(=O)OC)cc1-2,-20,-10,8,-6,-29,0
CCN(CC)c1ccc2cc(NC(=O)CCC(=O)O)c(=O)oc2c1,-10,74*,35,5,2,5
Cc1cnc(NC(=O)c2c(-c3ccccc3)noc2C)s1,-15,-18,nt,2,1,-3
N#CC(=C=[N-])c1nc2ccccc2nc1-[n+]1cccc(NC(=O)c2cccs2)c1,48*,-2,nt,-6,2,0
CCOc1cc(/C=N/NC(=O)c2cccnc2)ccc1OC(=O)c1ccco1,-8,-5,-9,3,-15,11
CS(=O)(=O)N(CC(=O)Nc1ccc(S(=O)(=O)N2CCCC2)cc1)c1cccc(F)c1,-5,2,nt,-6,-2,0
CC(C)(C)c1ccc(C(=O)NNc2cc(Cl)cc(Cl)c2)cc1,-13,-13,nt,3,-9,-7
Cc1nc(NC(=O)c2ccco2)sc1-c1csc(Nc2ccc(Cl)cc2Cl)n1,-15,19,71*,-33,87*[fluorescence artefact?],-8
Cc1nc(C(=O)Nc2cccc(Cl)c2)nn1-c1cc(OC(C)C)c(Cl)cc1Cl,-4,-6,67*,-13,3,-15
Cc1ccccc1C([O-])=Nc1ccc[n+](-c2nc3ccccc3nc2NS(=O)(=O)c2ccccc2)c1,-10,12,nt,0,1,-4
CCOc1ccc(OCC)c(N=c2oc3c(C)ncc(CO)c3cc2C(N)=O)c1,-4,1,7,0,0,-7
CC(=O)Nc1ccc(S(=O)(=O)N2CCN(C)CC2)cc1,-4,-5,64*,3,-1,2
Cc1ccc(S(=O)(=O)Nc2cccc3ncccc23)cc1,7,1,nt,-3,2,-5
OC(COCC(F)(F)C(F)(F)C(F)(F)C(F)F)Cn1c2ccccc2c2ccccc21 (configuration not stated),1,3,91*,5,-11,-12
CCOCCCN1C(=O)CN(C2CCC(C)CC2)C(=O)C1c1ccc(C)cc1 (configuration not stated),8,-3,3,-2,-8,-5
O=C1NC[C@H](Cc2ccc(O)cc2)N(CC2CCCCC2)C1=O,-9,-8,nt,-2,-4,nt
COC(=O)CCC(=O)Nc1sc(Cc2ccccc2)c(C)c1C(N)=O,5,-13,64*,9,15,-7
CNc1nc(CCN2C(=O)c3ccccc3C2=O)cs1,-9,-6,-5,5,-8,3
COC(=O)[C@@]1(Cc2ccc(OC)cc2)[C@H]2c3cc(C(=O)N4CCCC4)n(Cc4ccc(C)o4)c3C[C@H]2CN1C(=O)c1ccccc1,-18,3,65*,-2,-12,-8
CNC(=S)NC1CC2CCCC(C1)N2Cc1ccco1 (configuration not stated),-19,0,15,-13,-10,-11
O=S(=O)(c1ccc(-c2nnc(SCc3ccccc3)o2)cc1)N1CCCC1,42*,-2,12,-11,3,-2

# Source: PubChem (several laboratories)
